Consider 15 molecules from ChEMBL document CHEMBL2057191, “Synthesis, structure-activity relationship, and pharmacological studies of novel melanin-concentrating hormone receptor 1 antagonists 3-aminomethylquinolines: reducing human ether-a-go-go-related gene (hERG) associated liabilities” (J Med Chem, 2012).

As a reminder, the IC50 is the point on the concentration scale where inhibition reaches its midpoint. Usually logD stands for lipophilicity at a set pH, counting ionised and neutral species. The low end stands for lower lipophilicity, the high end for higher lipophilicity. Broadly, the inhibition is how much of the control response was suppressed. A word on the bioavailability: it is the share of a dose that reaches the circulation, judged against a reference dose that is usually intravenous. Higher therefore signals much systemic uptake. The clearance is the volume of plasma or blood freed of the substance per unit of time. A lower clearance goes with a low capacity for elimination. What is called Cmax is the highest concentration seen after dosing. For orientation: Tmax means the time from dosing to the highest level. Broadly, the AUC(0-t) is the area under the concentration-time curve up to a stated or last time point. A higher AUC(0-t) goes with high exposure.

Each structure is given as a SMILES string.

The target of series [1] is T1, Melanin-concentrating hormone receptor 1 (Homo sapiens, UniProt Q99705). Description: Displacement of [125I]MCH from human MCHR1 expressed in CHO cells after 60 mins by liquid scintillation counting. Format: cell-based. A digest of the protocol:
(§1)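 Membrane homogenates from CHO cells stably expressing human or rat MCHR1 in 25 mM Tris-HCl pH 7.5 with EDTA, BSA and protease inhibitors. Membrane protein 2 μg/mL (human) or 4 μg/mL (rat). Nonspecific binding defined with 0.3 μM MCH(1–19). Filter radioactivity counted. IC50 from one experiment in duplicate.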

For series [2], the target named is Melanin-concentrating hormone receptor 1 (Rattus norvegicus, UniProt P97639). Description: Displacement of [125I]MCH from rat MCHR1 expressed in CHO cells after 60 mins by liquid scintillation counting. Format: cell-based. A digest of the protocol:
as §1
(In a radioligand displacement assay an active substance lowers the binding of a labelled ligand.)

Series [3] deals with T1, Melanin-concentrating hormone receptor 1. Nature of the series: Antagonist activity at human MCHR1 expressed in CHO cells assessed as inhibition of MCH-stimulated arachidonic acid release after 45 mins by liquid scintillation counting. Type of series: functional, cell-based.
The target of series [4] is Voltage-gated inwardly rectifying potassium channel KCNH2 (Homo sapiens, UniProt Q12809). Description: Inhibition of human ERG expressed in HMZ/CHO.8B4 cells assessed as inhibition of Rb+ efflux at 30 uM after 30 mins by flame atomic absorption spectrometer analysis relative to astemizole. Type of series: cell-based. To be noted: 0.5 h. Put shortly:
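HMZ/CHO.8B4 cells stably expressing hERG, 4 × 10⁴ cells/well, 24 h on collagen, Rb-loaded 3 h at 37 °C (5.4 mM RbCl, pH 7.4). Compound added for 30 min (n = 7), then 5 min stimulation with 50 mM KCl. Supernatant and lysate Rb⁺ read by flame atomic absorption. Fractional efflux normalized to background and maximum; astemizole as 0, vehicle as 1.0.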

Series [5] is described as follows: Lipophilicity, log D of the compound at pH 7.4. Format: physicochemical. The following applies: buffer.
Another series addresses hERG (KCNH2) (Homo sapiens, UniProt Q12809). Description: Inhibition of human ERG expressed in HMZ/CHO.8B4 cells at 10 uM by patch clamp assay. Format: cell-based. The following applies: HMZ/CHO.8B4 cells expressing human ERG.
The nature of series [6]: Bioavailability in Sprague-Dawley rat. Format: ADME, organism-based. To be noted: in vivo.
The nature of series [7]: Total clearance in Sprague-Dawley rat plasma at 1 mg/kg, iv. Type of series: ADME, organism-based. Also noted: dose 1 mg/kg, route intravenous. Put shortly:
(§2)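 Male Sprague-Dawley rats, 8 weeks old, given intravenous dose.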

Series [8] is described as follows: Volume of distribution at steady state in Sprague-Dawley rat at 1 mg/kg, iv. Format: ADME, organism-based. Also noted: dose 1 mg/kg, route intravenous. The following applies: in vivo, read-out: Vdss. A digest of the protocol: as §2
The nature of series [9]: Cmax in Sprague-Dawley rat plasma at 3 mg/kg, po. Format: ADME, organism-based. Also noted: dose 3 mg/kg, route oral. Put shortly:
(§3)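 Male Sprague-Dawley rats, 8 weeks old, given oral dose.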

A short description of series [10]: Tmax in Sprague-Dawley rat at 3 mg/kg, po. Format: ADME, organism-based. Details: dose 3 mg/kg, route oral. To be noted: in vivo. Put shortly:
as §3

Series [11] can be described thus: AUC (0 to 24 hrs) in Sprague-Dawley rat at 3 mg/kg, po. Format: ADME, organism-based. Also noted: time < 24 hr, dose 3 mg/kg, route oral. To be noted: plasma. Put shortly:
as §3

In another series the test system is Rattus norvegicus. Description: Antiobesity activity in po dosed diet induced obese F344 rat model assessed as inhibition of food intake administered qd for 2 days. Type of series: functional, organism-based. A digest of the protocol: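 Male F344/Jcl rats, 32 weeks old, on high-fat diet from 5 weeks of age, housed singly on a 7:00–19:00 light cycle, habituated to oral water dosing, grouped by food intake and body weight (n = 6). Dosed orally at 1, 3, 5 or 10 mg/kg in 0.5% methylcellulose (2 mL/kg) at 5:00 p.m. on days 0 and 1. Cumulative intake on days 1 and 2 expressed as ratio to vehicle group; Williams test.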

Melanin-concentrating hormone receptor 1 (Rattus norvegicus, UniProt P97639), sequence (P97639 whole entry): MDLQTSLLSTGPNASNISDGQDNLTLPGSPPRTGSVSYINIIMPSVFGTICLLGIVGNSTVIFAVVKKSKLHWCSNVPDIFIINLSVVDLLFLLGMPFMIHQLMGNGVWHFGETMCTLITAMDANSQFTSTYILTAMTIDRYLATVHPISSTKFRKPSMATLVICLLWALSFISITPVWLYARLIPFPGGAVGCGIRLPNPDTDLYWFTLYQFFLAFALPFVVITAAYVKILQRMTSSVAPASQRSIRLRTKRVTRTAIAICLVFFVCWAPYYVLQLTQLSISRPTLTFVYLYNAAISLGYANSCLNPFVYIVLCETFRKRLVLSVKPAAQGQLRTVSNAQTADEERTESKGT
T1 sequence (Q99705 whole entry): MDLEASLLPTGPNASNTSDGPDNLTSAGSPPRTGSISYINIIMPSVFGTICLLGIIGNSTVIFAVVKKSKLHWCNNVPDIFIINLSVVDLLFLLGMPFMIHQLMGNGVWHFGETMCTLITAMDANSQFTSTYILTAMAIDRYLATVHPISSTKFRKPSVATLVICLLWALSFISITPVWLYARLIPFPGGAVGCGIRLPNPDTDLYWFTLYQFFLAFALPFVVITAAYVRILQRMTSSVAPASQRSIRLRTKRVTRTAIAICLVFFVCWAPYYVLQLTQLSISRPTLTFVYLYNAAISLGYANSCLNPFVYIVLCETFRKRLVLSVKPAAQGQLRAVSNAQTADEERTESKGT
hERG (KCNH2), sequence (Q12809 whole entry): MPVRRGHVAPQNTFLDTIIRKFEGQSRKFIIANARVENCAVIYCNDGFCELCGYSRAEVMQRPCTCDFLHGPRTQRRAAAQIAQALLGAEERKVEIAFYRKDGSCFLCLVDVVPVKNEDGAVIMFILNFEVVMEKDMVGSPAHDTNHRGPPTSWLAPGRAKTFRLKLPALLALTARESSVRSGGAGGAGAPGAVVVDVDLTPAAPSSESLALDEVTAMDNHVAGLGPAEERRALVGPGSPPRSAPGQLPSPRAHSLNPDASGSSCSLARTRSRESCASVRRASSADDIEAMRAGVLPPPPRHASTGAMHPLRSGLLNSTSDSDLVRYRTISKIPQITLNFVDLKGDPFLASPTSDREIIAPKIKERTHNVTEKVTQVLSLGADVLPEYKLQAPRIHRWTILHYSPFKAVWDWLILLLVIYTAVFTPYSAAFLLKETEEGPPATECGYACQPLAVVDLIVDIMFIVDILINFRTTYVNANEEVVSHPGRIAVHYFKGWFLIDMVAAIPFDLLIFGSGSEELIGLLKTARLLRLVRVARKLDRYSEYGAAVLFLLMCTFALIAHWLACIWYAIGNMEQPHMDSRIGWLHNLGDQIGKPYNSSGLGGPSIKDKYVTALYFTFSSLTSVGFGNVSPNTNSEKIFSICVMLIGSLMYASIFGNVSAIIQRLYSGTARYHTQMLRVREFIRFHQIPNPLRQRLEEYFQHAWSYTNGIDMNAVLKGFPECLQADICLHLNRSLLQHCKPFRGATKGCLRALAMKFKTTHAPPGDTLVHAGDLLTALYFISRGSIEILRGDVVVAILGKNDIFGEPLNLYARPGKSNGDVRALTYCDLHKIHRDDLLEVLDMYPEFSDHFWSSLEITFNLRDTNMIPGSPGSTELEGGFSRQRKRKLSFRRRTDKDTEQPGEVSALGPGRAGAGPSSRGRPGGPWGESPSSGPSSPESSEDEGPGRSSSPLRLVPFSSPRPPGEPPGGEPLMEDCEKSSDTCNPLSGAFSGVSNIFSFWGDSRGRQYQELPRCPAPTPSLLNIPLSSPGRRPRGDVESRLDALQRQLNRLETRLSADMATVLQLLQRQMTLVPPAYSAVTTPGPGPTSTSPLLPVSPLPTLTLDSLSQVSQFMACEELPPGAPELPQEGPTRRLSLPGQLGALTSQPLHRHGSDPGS
Voltage-gated inwardly rectifying potassium channel KCNH2, sequence (Q12809 whole entry): as above

For `Cc1c(NC(=O)c2ccc(OCC3CC3)cc2)ccc2cc([C@H](C)N3CCCC3)cnc12`, the IC50 in series [1] came out at 3.4 nM; in series [2], 8 nM; in series [3] it was 4 nM. Moreover, the Ratio in [4] is recorded as 0.85. The logD in series [5] worked out at 2.99.
In the case of `Cc1c(NC(=O)c2ccc(-c3ccc(F)cc3)cc2)ccc2cc(CN3CCCC3)cnc12`, the IC50 in series [2] was found to be 1 nM. The Ratio in series [4] amounted to 0.17. The same molecule registered a pH-dependent lipophilicity (logD) in [5] of 2.77. This molecule showed an inhibition at 10 µM against hERG (KCNH2) of 93.8%.
For the molecule `Cc1c(NC(=O)c2ccc(OCC3CC3)cc2)ccc2cc(C(C)N3CCCC3)cnc12` (racemic), the IC50 in series [1] was determined as 1.7 nM; in [2] it was 4.2 nM; in series [3], 6.4 nM. Moreover, the Ratio in series [4] is given as 1.02. This molecule also came in with a pH-dependent lipophilicity (logD) in series [5] of 3.
`Cc1c(NC(=O)c2ccc(OCC3CC3)cc2)ccc2cc(C(C)N3CC[C@H](O)C3)cnc12` (mixture of isomers) registered an inhibition at 10 µM against hERG (KCNH2) of 58.4%.
For the molecule `Cc1c(NC(=O)c2ccc(OCC3CC3)cc2)ccc2cc(C(C)N3CCCCCC3)cnc12` (racemic), the IC50 was found to be 2 nM in series [1], 5.6 nM in series [2] and 3.4 nM in series [3]. The Ratio in series [4] was 0.73. The molecule also yielded a logD in series [5] of 3.91.
For the molecule `CCCCCC(=O)c1ccc(C(=O)Nc2ccc3cc(CN4CCCC4)cnc3c2C)cc1`, the concentration for half-maximal inhibition (IC50) in series [1] amounted to 170 nM. In series [4], the Ratio is given as 0.48. In series [5], the pH-dependent lipophilicity (logD) amounted to 3.5.
Consider `Cc1c(NC(=O)c2ccc(OCC3CC3)cc2)ccc2cc([C@@H](C)N3CCCC3)cnc12`, for which the IC50 was determined as 1.1 nM in [1], 1.9 nM in series [2] and 2.9 nM in series [3]. The Ratio in series [4] is listed as 1.11. The pH-dependent lipophilicity (logD) in series [5] amounted to 2.99. Besides, at 10 µM the inhibition against hERG (KCNH2) was 88.1%.
Consider `Cc1c(NC(=O)c2ccc(OCC3CC3)cc2)ccc2cc(CN3CCCC3)cnc12`, for which the concentration for half-maximal inhibition (IC50) was determined as 1.8 nM in [1], 1.6 nM in series [2] and 4.3 nM in [3]. The Ratio in series [4] was found to be 0.9. In series [5], this molecule displayed a logD of 2.77.
As for `Cc1c(NC(=O)c2ccc(OCC3CC3)cc2)ccc2cc(CN3CCCC3C)cnc12` (racemic), the IC50 came to 2.5 nM in [1] and 6.7 nM in series [2].
Molecule `CC(=O)NCCN[C@@H](C)c1cnc2c(C)c(NC(=O)c3ccc(OCC4CC4)cc3)ccc2c1` yielded an inhibition at 10 µM against hERG (KCNH2) of 33.3%.
`Cc1c(NC(=O)c2ccc(OCC(C)C)cc2)ccc2cc(CN3CCCC3)cnc12`: the IC50 turned out to be 4.4 nM in series [1] and 6.7 nM in [2]. The Ratio in series [4] was 0.7. The same molecule gave a logD in series [5] of 3.35.
For the molecule `Cc1c(NC(=O)c2ccc(OCC3CC3)cc2)ccc2cc(C(C)NCCO)cnc12` (racemic), the inhibition at 10 µM on hERG (KCNH2) amounted to 84.8%.
`CC(=O)NCCN[C@H](C)c1cnc2c(C)c(NC(=O)c3ccc(OCC4CC4)cc3)ccc2c1`: the inhibition at 10 µM against hERG (KCNH2) was determined as 33.2%. The bioavailability in series [6] is 43%. In series [7], the clearance was 11.5 mL/min/kg. The Vd in series [8] was 1.21 L/kg. The maximum concentration (Cmax) in [9] was 274 ng/mL. In series [10], the Tmax turned out to be 4 h. Besides, the exposure AUC(0-t) at 24 h in series [11] turned out to be 1940 ng·h/mL. Moreover, the inhibition result in the series on Rattus norvegicus was “Dose-dependent effect”.
Regarding `CC(=O)NCCNC(C)c1cnc2c(C)c(NC(=O)c3ccc(OCC4CC4)cc3)ccc2c1` (racemic), at 10 µM the inhibition against hERG (KCNH2) was 29.3%.
On to `Cc1c(NC(=O)c2ccc(OCC3CC3)cc2)ccc2cc(C(C)NCC(C)(C)O)cnc12` (racemic), for which the IC50 in series [1] was 1.5 nM; in [2], 2.7 nM; in series [3], 6.4 nM. The molecule also returned a log distribution coefficient (logD) in series [5] of 2.67. Also, the inhibition at 10 µM against hERG (KCNH2) was 63.3%.
